Test results from PMC4430720 (British Journal of Cancer, 2015).
Read-outs that look alike come from different tables or passages of the source. Marks after values point to notes of the source that are not given here. Where a SMILES comes first, the peptide text is derived from it. Bridges are numbered along the chain shown (N, C = ends). [ ]: non-standard residue; d: D form. βAla = NCCC(=O)O

What was measured:
[1] = test system: high-grade squamous intraepithelial lesions; settings: intralesional injections; ref Solares et al, 2009; cited from earlier work
[2] = Safety evaluation: local and systemic adverse events; type: in vivo, human; settings: both groups
Method in brief: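 Patients received 35 or 70 mg intralesionally once daily for three consecutive days at weeks 1, 3 and 5. Local and systemic adverse events and routine laboratory parameters were recorded. Systemic toxicity was followed for 24 h after each dose, with cardiovascular monitoring during injection and vital signs. The probability of exceeding 30% grade 3 events per group was estimated.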

[3] = test system: human cervical cancer SiHa cells; assay: Antitumour activity of different CIGB-300 regimens; type: in vivo, NIH nu/nu nude mice; settings: 200 μg intratumoural per injection, tumour volume by caliper
[4] = test system: stage IIB cervical cancer; assay: Therapeutic response by MRI; type: in vivo, human; settings: 1-year follow-up
Method in brief: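 MRI response was graded by RECIST before and after three peptide cycles, then quarterly for 1 year. Follow-up came after chemoradiotherapy: cisplatin 40 mg m−2 weekly for 6 weeks with 5040 cGy external beam in 28 fractions, then 2600 cGy intracavitary in four fractions. CT and abdominal/gynaecological ultrasonography were used to detect metastasis.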

[5] = Pharmacokinetics of unincorporated CIGB-300 in plasma; type: in vivo, human; settings: both groups; highest levels only during the first hour after injection
histamine = assay: Histamine levels in plasma; type: in vivo, human; settings: both groups
Method in brief: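 Stage IIB cervical carcinoma patients received 35 or 70 mg intralesionally. Plasma histamine was measured by commercial EIA before, immediately after, and 5, 15, 30 and 60 min after the first administration. Spearman rank correlation was run between histamine and plasma peptide concentration, and between histamine and allergic-reaction severity.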

[6] = type: in vivo, human; settings: for Biological half-life (tumour): corrected for radioactive decay; for AUC24 (tumour): tumour uptake curve over 24 h; for Maximum uptake (mg CIGB-300): tumour uptake, two sites 0.5 ml each
Method in brief: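 The first patient dose was 99mTc-labelled and injected at two equidistant points, ~2 cm deep (0.5 ml each). Whole-body gamma-camera images were taken at 10 min and 1, 2, 4, 8, 12, 24 h, with tumour static views at 3 and 24 h. Uptake was quantified by MIRD methodology, with tumour mass from baseline MRI. Half-life used decay-corrected fits, and AUC used mono/biexponential fits.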

[7] = type: in vivo, NIH nu/nu nude mice; settings: 100 μg 99mTc-radiolabelled CIGB-300 intratumour in 0.2 or 0.5 ml PBS
Method in brief: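 Female 6–8-week NIH nu/nu mice carried subcutaneous SiHa xenografts (5 × 10^6 cells, right inguinal flank). At 150 mm3, tumours received 100 μg 99mTc-labelled test compound in 0.025, 0.05, 0.2 or 0.5 ml PBS. Planar gamma-camera images were taken immediately and at 0.25, 1, 4, 24, 48 h. Tumour ROI signal was expressed as percent of the total initial image.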

[8] = 2 ml at a single tumour site, ref Soriano-García et al, 2013, cited from earlier work
B23/NPM = assay: In situ B23/NPM expression in tumour biopsies by immunohistochemistry; type: in vivo, human
Method in brief: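 Paraffin-embedded tumour biopsies were taken before and after the three treatment cycles. After deparaffinisation, sections were immunostained with a human B23/NPM monoclonal primary antibody and a commercial immunostaining kit, developed with peroxidase and counterstained with hematoxylin. Pre/post values were compared by paired Student's t-test or Wilcoxon test, chosen by the Shapiro–Wilk normality result.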

## CSCC[C@@H]1NC(=O)[C@H](Cc2c[nH]c3ccccc23)NC(=O)[C@@H](NC(=O)CCNC(=O)[C@H](CCC(N)=O)NC(=O)[C@@H]2CCCN2C(=O)[C@@H]2CCCN2C(=O)[C@H](CCCNC(=N)N)NC(=O)[C@H](CCCNC(=N)N)NC(=O)[C@H](CCCNC(=N)N)NC(=O)[C@H](CCC(N)=O)NC(=O)[C@H](CCCNC(=N)N)NC(=O)[C@H](CCCNC(=N)N)NC(=O)[C@H](CCCCN)NC(=O)[C@H](CCCCN)NC(=O)[C@H](CCCNC(=N)N)NC(=O)CN)CSSC[C@@H](C(=O)O)NC(=O)[C@H]([C@@H](C)O)NC(=O)CNC(=O)[C@H](CC(C)C)NC(=O)[C@H](Cc2c[nH]cn2)NC(=O)[C@H](CCCNC(=N)N)NC(=O)[C@@H]2CCCN2C(=O)[C@H](CO)NC1=O [CIGB-300] (H-GRKKRRQRRRPPQ[βAla]CWMSPRHLGTC-OH; disulfide 15-25; N-terminus and C-terminus assumed)
[1]
  Patients with full histological regression: 19%
  Patients with significant colposcopic response: 90%
  Previously positive patients with negative human papillomavirus DNA: 48%
[2]
  Blood counts and serum chemistry values, baseline vs post-treatment: no differences
[3]
  Three cycles of three consecutive daily injections: minimal frequency required to reduce tumour growth
[4]; both groups
  Deaths because of disease progression, whole trial: four
[4]; group I (35 mg)
  Deaths because of disease progression, group I: three
[5]
  CIGB-300 levels in blood over time: near undetectable after 8 h
histamine; after first injection, rapid increase first
  Time to return of plasmatic histamine to normal levels (1 ng ml^−1): 15 min
histamine; plasma
  Overall histamine median when grade 1 allergic-like events occurred: 0.7 ng/mL
  Overall histamine median when grade 2 allergic-like events occurred: 3.5 ng/mL
[6]; group I 35 mg, N=6, mean±s.d.
  Biological half-life (tumour): 3.9±0.9 (2.6–5.5) h
  AUC24 (tumour): 132±72.2 (45.3–235) mg h
[6]; group II 70 mg, N=7, mean±s.d.
  Biological half-life (tumour): 6.2±1.9 (3.5–10.1) h
  AUC24 (tumour): 385±167 (90.3–646) mg h
[6]; group II 70 mg, tumour mass estimated by MRI, N=6, mean±s.d.
  Maximum uptake (mg CIGB-300 per g tumour): 1.1±0.8 (0.4–2.7) ^b mg g^−1
[6]; mean values, P=0.01
  Maximum tumour uptake, 70 mg compared with 35 mg: two-fold higher
[6]; group I 35 mg intralesional, N=6, mean±s.d.
  Maximum uptake (mg CIGB-300): 16.1±8.9 (3.8–27.2) mg
[6]; group II 70 mg intralesional, N=7, mean±s.d.
  Maximum uptake (mg CIGB-300): 31.3±12.9 (9.9–48.7) mg
[7]
  CIGB-300 tumour uptake, higher injection volume: worse tumour uptake
[8]; 35 mg
  Maximum tumour uptake: 14.9 ± 6.4 mg
[8]; 70 mg
  Maximum tumour uptake: 10.4 ± 8.3 mg
B23/NPM; after CIGB-300 treatment
  B23/nucleophosmin expression at the nucleoplasm: not considerably modified
B23/NPM; evaluated patients of both groups
  Patients with reduced nucleolar B23/NPM expression after CIGB-300 treatment: 10 out of the 12
B23/NPM; group I (35 mg), N=6, mean±s.d., baseline 56.0±17.6, Student's t-test p 0.14
  Levels of in situ B23/NPM in tumour biopsies, post CIGB-300: 36.4±18.9
